The values below come from ChEMBL document CHEMBL4321880 (J Med Chem, 2020).

The target of one data set is CYP3A5 (Homo sapiens, UniProt P20815). In words: Inhibition of human recombinant CYP3A5 expressed in supersomes assessed as decrease in formation of D-luciferin at 1.89 uM using luciferin-IPA as substrate incubated for 10 mins in presence of NADPH by P450-Glo luminescence assay relative to control. The conditions noted are these: probe luciferin-IPA.
For data set [1], the system named is ASPC1. Put plainly: Cytotoxicity against CRISPR/Cas9-mediated CYP3A5 knock-out and lentiviral pLVX-TRE3G-ZsGreen1-CYP3A5 transduced human AsPC1 cells overexpressing CYP3A5 assessed as cell growth. Format: ADME, cell-based. The method, boiled down: (§1)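 Cells seeded at 10,000/well. Dox-inducible lines were induced with 100 ng/mL doxycycline, then treated 24 h later with compound at 16 two-fold dilutions (0.0003–10 μM) plus 5 μM midazolam, in 0.66% DMSO final, for 24 h. Phase-contrast confluence imaging followed. Values were normalized to six 0.66% DMSO replicates and fitted with a three-parameter log(inhibitor) vs response curve.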

In the next data set the target is T1, Cytochrome P450 2C8 (Homo sapiens, UniProt P10632).
T1 sequence (P10632 whole entry): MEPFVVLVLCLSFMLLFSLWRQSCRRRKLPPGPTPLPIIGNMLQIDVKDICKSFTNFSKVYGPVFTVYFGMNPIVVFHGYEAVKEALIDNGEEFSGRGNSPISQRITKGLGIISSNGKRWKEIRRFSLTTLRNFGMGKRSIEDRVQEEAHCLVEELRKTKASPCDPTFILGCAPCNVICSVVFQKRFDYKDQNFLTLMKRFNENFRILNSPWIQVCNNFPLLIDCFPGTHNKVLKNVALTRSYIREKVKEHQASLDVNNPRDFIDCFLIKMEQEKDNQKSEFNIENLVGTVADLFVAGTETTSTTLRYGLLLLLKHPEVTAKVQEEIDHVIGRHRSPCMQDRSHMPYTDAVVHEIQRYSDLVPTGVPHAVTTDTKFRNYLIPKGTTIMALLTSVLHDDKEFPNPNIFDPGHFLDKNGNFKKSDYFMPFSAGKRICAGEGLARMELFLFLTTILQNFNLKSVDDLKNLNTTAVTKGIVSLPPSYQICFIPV
In words: Inhibition of CYP2C8 in human liver microsomes assessed as formation of desethylamodiaquine at 1.85 uM using amodiaquine as substrate incubated for 10 mins in presence of NADPH by LC-MS/MS analysis. The class given is ADME. Summed up: (§2)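 Pooled human liver microsomes with 2 mM NADPH in 100 mM KPO4 pH 7.4, 5 mM MgCl2, 37 °C, technical triplicate, final DMSO 0.2%. Probe (substrate, level, protein, time): 1A2 tacrine 5 μM, 0.2 mg/mL, 10 min; 2B6 bupropion 100 μM, 0.25 mg/mL, 10 min; 2C8 amodiaquine 5 μM, 0.25 mg/mL, 10 min; 2C9 tolbutamide 100 μM, 0.5 mg/mL, 15 min; 2C19 mephenytoin 100 μM, 0.25 mg/mL, 60 min; 2D6 dextromethorphan 5 μM, 0.5 mg/mL, 10 min; 3A4 midazolam 2.5 μM or testosterone 50 μM, 0.25 mg/mL, 10 min. Methanol quench, metabolites measured by LC-MS/MS.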

The target of another data set is T2, Cytochrome P450 2B6 (Homo sapiens, UniProt P20813).
T2 sequence (P20813 whole entry): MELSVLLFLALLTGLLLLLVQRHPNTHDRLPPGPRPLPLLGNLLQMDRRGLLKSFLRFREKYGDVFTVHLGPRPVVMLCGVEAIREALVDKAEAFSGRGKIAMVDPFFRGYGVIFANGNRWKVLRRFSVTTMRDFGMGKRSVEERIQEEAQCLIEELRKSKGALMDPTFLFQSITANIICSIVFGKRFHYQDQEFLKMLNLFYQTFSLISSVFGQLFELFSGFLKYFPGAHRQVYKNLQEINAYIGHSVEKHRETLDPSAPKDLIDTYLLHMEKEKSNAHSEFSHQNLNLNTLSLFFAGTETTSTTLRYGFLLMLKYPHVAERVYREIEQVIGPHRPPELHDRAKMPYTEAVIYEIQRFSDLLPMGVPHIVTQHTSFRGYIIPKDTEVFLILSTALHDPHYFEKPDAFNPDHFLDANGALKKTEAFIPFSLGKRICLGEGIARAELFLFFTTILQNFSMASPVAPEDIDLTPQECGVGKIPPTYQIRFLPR
Put plainly: Inhibition of CYP2B6 in human liver microsomes assessed as formation of hydroxybupropion at 1.85 uM using bupropion as substrate incubated for 10 mins in presence of NADPH by LC-MS/MS analysis. Format: ADME. Summed up:
as §2

A further data set concerns the target Cytochrome P450 2C19 (Homo sapiens, UniProt P33261). Put plainly: Inhibition of CYP2C19 in human liver microsomes assessed as formation of 4-hydroxymephenytoin at 1.85 uM using mephenytoin as substrate incubated for 60 mins in presence of NADPH by LC-MS/MS analysis. Format: ADME. The note with it: 1 h. Summed up: as §2
(In general: Liver microsomes are vesicles of endoplasmic reticulum, rich in cytochrome P450 enzymes.)

Data set [2] relates to ASPC1. In words: Increase in CYP3A4 expression in CRISPR/Cas9-mediated CYP3A5 knock-out and doxycycline-induced CYP3A4 overexpressing human AsPC1 cells at 1 uM after 24 hrs by Western blot analysis. Format: ADME, cell-based. The conditions noted are these: aspc1, 24 h. Summed up: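 Overexpression was induced with 100 ng/mL doxycycline. […] Blots were probed with anti-CYP3A4 K03 (also detects CYP3A5) and β-actin, with infrared dye secondaries. Bands were normalized to actin across triplicate gels, with DMSO set as 1.0.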
On the technique in general: Immunoblotting shows a protein as a band on a membrane.

Data set [3] has as its system ASPC1. Put plainly: Cytotoxicity against CRISPR/Cas9-mediated CYP3A5 knock-out and doxycycline-induced CYP3A5 overexpressing human AsPC1 cells assessed as cell growth. Format: ADME, cell-based. The method, boiled down:
as §1

Data set [4] has as its target T3, Cytochrome P450 3A4 (Homo sapiens, UniProt P08684). In words: Inhibition of CYP3A4 in CRISPR/Cas9-mediated CYP3A5 knock-out and doxycycline-induced CYP3A4 overexpressing human AsPC1 cells assessed as decrease in 1-hydroxymidazolam formation using midazolam as substrate pretreated with doxycycline for 24 hrs followed by incubation with compound for 24 hrs by LC-MS/MS analysis. The class given is ADME, cell-based. The method, boiled down:
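AsPC-1 CYP3A5−/− cells with Dox-inducible CYP3A4, 10,000 cells/well, induced with 100 ng/mL doxycycline. Quenched with acetonitrile containing warfarin internal standard. 1-Hydroxymidazolam measured by LC-MS/MS and normalized to DMSO control (100%).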

Data set [5] relates to ASPC1. Put plainly: Cytotoxicity against CRISPR/Cas9-mediated CYP3A5 knock-out and doxycycline-induced CYP3A4 overexpressing human AsPC1 cells assessed as cell growth. The class given is ADME, cell-based. Summed up: as §1
Data set [6] relates to ASPC1. Put plainly: Cytotoxicity against wild type human AsPC1 cells assessed as cell growth. The class given is cell-based. The method, boiled down:
as §1

Data set [7] concerns the target T3, Cytochrome P450 3A4. In words: Binding affinity to His-tagged CYP3A4 (unknown origin) expressed in Escherichia coli DH5alpha assessed as formation of Soret band at 386 nm with low decrease in low-spin soret maxima at 416 nm by UV-vis spectrophotometric titration analysis. The class given is ADME. On the set-up: dose or concentration left out as unconfirmed. The method, boiled down: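 Recombinant His-tagged enzyme expressed in E. coli with groESL chaperones, purified by Ni-NTA, CM-sepharose and S-200 gel filtration (Rz ≥1.3). Ligand added stepwise until heme absorbance stopped changing. Difference spectra taken against the ligand-free spectrum. Peak-minus-trough ΔAbs (388–418 nm) plotted against ligand concentration and fitted with equation 2 for Kd.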

The structures appear in SMILES notation.

T3 sequence (P08684 whole entry): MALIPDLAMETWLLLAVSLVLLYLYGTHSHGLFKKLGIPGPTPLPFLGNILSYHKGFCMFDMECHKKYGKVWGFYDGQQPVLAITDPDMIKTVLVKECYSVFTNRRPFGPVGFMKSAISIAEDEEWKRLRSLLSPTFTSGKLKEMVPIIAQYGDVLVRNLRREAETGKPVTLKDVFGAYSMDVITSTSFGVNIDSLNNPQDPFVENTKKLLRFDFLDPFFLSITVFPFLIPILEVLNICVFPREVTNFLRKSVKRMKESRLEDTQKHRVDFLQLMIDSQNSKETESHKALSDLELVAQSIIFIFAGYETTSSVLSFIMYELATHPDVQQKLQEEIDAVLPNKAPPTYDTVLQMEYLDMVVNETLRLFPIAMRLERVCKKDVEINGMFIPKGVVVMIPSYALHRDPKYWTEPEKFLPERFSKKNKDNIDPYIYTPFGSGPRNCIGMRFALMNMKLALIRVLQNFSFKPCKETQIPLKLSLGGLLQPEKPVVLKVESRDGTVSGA
Sequence of CYP3A5 (P20815 whole entry): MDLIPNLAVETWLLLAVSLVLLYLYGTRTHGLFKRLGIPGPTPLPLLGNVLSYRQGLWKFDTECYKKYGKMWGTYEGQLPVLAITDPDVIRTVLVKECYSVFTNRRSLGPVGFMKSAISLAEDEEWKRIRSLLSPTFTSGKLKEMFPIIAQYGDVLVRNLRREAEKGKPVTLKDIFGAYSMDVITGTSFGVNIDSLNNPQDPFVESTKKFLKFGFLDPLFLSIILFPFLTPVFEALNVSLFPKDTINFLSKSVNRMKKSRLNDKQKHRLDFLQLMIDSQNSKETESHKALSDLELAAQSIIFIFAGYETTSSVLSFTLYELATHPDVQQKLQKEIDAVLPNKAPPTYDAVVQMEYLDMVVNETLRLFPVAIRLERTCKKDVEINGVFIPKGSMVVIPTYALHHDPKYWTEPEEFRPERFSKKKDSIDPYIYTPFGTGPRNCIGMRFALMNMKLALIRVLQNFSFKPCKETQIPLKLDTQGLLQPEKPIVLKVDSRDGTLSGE
Sequence of Cytochrome P450 2C19 (P33261 whole entry): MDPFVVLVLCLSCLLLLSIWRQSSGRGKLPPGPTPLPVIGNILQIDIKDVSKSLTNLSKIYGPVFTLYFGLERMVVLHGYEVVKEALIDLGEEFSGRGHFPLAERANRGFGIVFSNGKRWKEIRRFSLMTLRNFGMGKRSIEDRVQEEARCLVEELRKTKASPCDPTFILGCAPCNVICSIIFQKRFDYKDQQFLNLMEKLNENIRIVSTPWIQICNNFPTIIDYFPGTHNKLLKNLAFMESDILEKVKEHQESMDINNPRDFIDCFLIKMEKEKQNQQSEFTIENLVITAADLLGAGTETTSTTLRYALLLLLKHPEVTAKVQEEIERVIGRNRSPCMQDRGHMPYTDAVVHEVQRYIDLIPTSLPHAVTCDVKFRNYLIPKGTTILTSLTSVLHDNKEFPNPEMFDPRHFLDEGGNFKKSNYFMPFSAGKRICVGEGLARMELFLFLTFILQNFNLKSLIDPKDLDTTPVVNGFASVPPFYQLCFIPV

In the case of `CCC(=O)O[C@]1(C(=O)CCl)[C@@H](C)C[C@H]2[C@@H]3CCC4=CC(=O)C=C[C@]4(C)[C@@]3(F)[C@@H](O)C[C@@]21C` [CLOBETASOL PROPIONATE], the inhibition – broadly, the percentage by which the read-out fell short of the control – at 10 min, 1.89 µM at CYP3A5 was found to be 90%. For the same molecule, the Activity result in the data set on ASPC1 [1] is given as “Non-Toxic”; in the data set on ASPC1 [2], “Not Active”; in the data set on ASPC1 [3], “Non-Toxic”; in the data set on ASPC1 [5], “Non-Toxic”; in the data set on ASPC1 [6], “Non-Toxic”; at Cytochrome P450 3A4 [7] it was “Active”. Moreover, the “inhibition (INH)” value on Cytochrome P450 2C8, on Cytochrome P450 2B6 and at Cytochrome P450 2C19 was “Not Active” throughout. For the same molecule, the IC50 entry on Cytochrome P450 3A4 [4] is “Not Active”.
